Inhibition in vivo data for 14 compounds are collected here from ChEMBL document CHEMBL1122378, “Antiallergic agents. 2. N-(1H-tetrazol-5-yl)-6-phenyl-2-pyridinecarboxamides” (1983).

As usually defined, the inhibition in vivo is the drop in the measured response relative to a control, in per cent.

Holding throughout (assay type): functional
In experiment [1] the test system is Rattus norvegicus. The experiment is described as follows: Antiallergic activity against passive cutaneous anaphylaxis (PCA) in male Sprague-Dawley rats after 3.0 mg/kg oral administration;not statistically significant. A digest of the protocol:
(§1)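 IgE antiserum raised in male Sprague-Dawley rats (ca. 200 g) by immunization with Ascaris suum extract (2 then 0.2 mg protein), bled 2 weeks after the second dose. Recipients got 0.05 mL diluted antiserum intracutaneously on the back. Blued area (product of two diameters) was read at 30 min.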

The test system of experiment [2] is Rattus norvegicus. In words: Antiallergic activity against passive cutaneous anaphylaxis (PCA) in male Sprague-Dawley rats after 10.0 mg/kg oral administration;p<0.1. A digest of the protocol: as §1
In experiment [3] the test system is Rattus norvegicus. In words: Inhibition of passive cutaneous anaphylaxis in male Sprague-Dawley rats following 10 mg/kg p.o. administration. The following applies: route oral. A digest of the protocol: as §1
In experiment [4] the test system is Rattus norvegicus. In words: Antiallergic activity against passive cutaneous anaphylaxis (PCA) in male Sprague-Dawley rats after 3.0 mg/kg oral administration;p<0.1. A digest of the protocol:
as §1

In experiment [5] the test system is Rattus norvegicus. The experiment is described as follows: Antiallergic activity against passive cutaneous anaphylaxis (PCA) in male Sprague-Dawley rats after 3.0 mg/kg oral administration;p<0.1. A digest of the protocol: as §1
In experiment [6] the test system is Rattus norvegicus. The experiment is described as follows: Inhibition of passive cutaneous anaphylaxis in male Sprague-Dawley rats following 1 mg/kg p.o. administration; Not significant. The following applies: route oral. A digest of the protocol: as §1
The test system of experiment [7] is Rattus norvegicus. In words: Antiallergic activity against passive cutaneous anaphylaxis (PCA) in male Sprague-Dawley rats after 1.0 mg/kg oral administration;p<0.1. A digest of the protocol: as §1
The subject of experiment [8] is Rattus norvegicus. The experiment is described as follows: Antiallergic activity against passive cutaneous anaphylaxis (PCA) in male Sprague-Dawley rats after 3.0 mg/kg oral administration. A digest of the protocol:
as §1

For experiment [9], the system named is Rattus norvegicus. In words: Antiallergic activity against passive cutaneous anaphylaxis (PCA) in male Sprague-Dawley rats after 0.3 mg/kg oral administration. A digest of the protocol: as §1
Experiment [10] has as its system Rattus norvegicus. The experiment is described as follows: Antiallergic activity against passive cutaneous anaphylaxis (PCA) in male Sprague-Dawley rats after 0.3 mg/kg oral administration;p<0.1. A digest of the protocol: as §1
In experiment [11] the test system is Rattus norvegicus. The experiment is described as follows: Inhibition of passive cutaneous anaphylaxis in male Sprague-Dawley rats following 0.3 mg/kg p.o. administration; Not significant. The following applies: route oral. A digest of the protocol:
as §1

Take `Cc1ccc(-c2cc(Cl)cc(C(=O)Nc3nn[nH]n3)n2)cc1C`: in experiment [1], 3 mg/kg produced 32% inhibition in vivo. The same compound had an inhibition in vivo at 10 mg/kg in experiment [2] of 58%.

Take `CCCc1cc(C(=O)Nc2nn[nH]n2)nc(-c2ccccc2)c1`: 10 mg/kg produced 85% inhibition in vivo in [3]. For the same compound, testing at 3 mg/kg in [4] gave an inhibition in vivo of 22%.

In experiment [5], `Cc1cc(C(=O)Nc2nn[nH]n2)nc(-c2cccc(N)c2)c1` came in with an inhibition in vivo at 3 mg/kg of 50%. Besides, at 1 mg/kg the inhibition in vivo in experiment [6] was 29%.

For the compound `COc1cc(C(=O)Nc2nn[nH]n2)nc(-c2ccc(OC)c(OC)c2)c1`, the inhibition in vivo at 3 mg/kg in [5] turned out to be 62%. The compound further came in with an inhibition in vivo at 10 mg/kg in experiment [3] of 51%. In experiment [6], this compound gave an inhibition in vivo at 1 mg/kg of 18%.

In experiment [7], `CCCOc1cc(C(=O)Nc2nn[nH]n2)nc(-c2ccccc2)c1` returned an inhibition in vivo at 1 mg/kg of 27%. Besides, at 3 mg/kg the inhibition in vivo in experiment [8] was 100%. In addition, in experiment [9], 0.3 mg/kg produced 0% inhibition in vivo.

On to `O=C(Nc1nn[nH]n1)c1cccc(-c2ccccc2)n1`, for which the inhibition in vivo at 1 mg/kg in [7] is 36%. For the same compound, the inhibition in vivo at 10 mg/kg in experiment [3] turned out to be 81%. In experiment [8], this compound displayed an inhibition in vivo at 3 mg/kg of 74%.

In the case of `COc1cc(C(=O)Nc2nn[nH]n2)nc(-c2ccc(N)cc2)c1`, testing at 1 mg/kg in [7] gave an inhibition in vivo of 50%. The inhibition in vivo at 0.3 mg/kg in experiment [10] came to 12%.

Take `Nc1cccc(-c2cccc(C(=O)Nc3nn[nH]n3)n2)c1`: the inhibition in vivo at 3 mg/kg in [8] worked out at 0%. The compound also had an inhibition in vivo at 10 mg/kg in experiment [2] of 57%.

In experiment [7], `COc1cc(C(=O)Nc2nn[nH]n2)nc(-c2cccc(N)c2)c1` showed an inhibition in vivo at 1 mg/kg of 27%. This compound displayed an inhibition in vivo at 3 mg/kg in [8] of 41%. This compound came in with an inhibition in vivo at 10 mg/kg in [2] of 58%.

Compound `COc1ccc(-c2cc(C)cc(C(=O)Nc3nn[nH]n3)n2)cc1` showed an inhibition in vivo at 3 mg/kg in experiment [8] of 43%. In experiment [2], this compound registered an inhibition in vivo at 10 mg/kg of 52%.

`CCCCc1ccc(-c2cc(C)cc(C(=O)Nc3nn[nH]n3)n2)cc1`: the inhibition in vivo at 1 mg/kg in experiment [7] was found to be 42%. In experiment [8], this compound returned an inhibition in vivo at 3 mg/kg of 67%. Also, in [11], the inhibition in vivo at 0.3 mg/kg amounted to 17%.

For the compound `CCc1ccc(-c2cc(C)cc(C(=O)Nc3nn[nH]n3)n2)cc1`, in [3], testing at 10 mg/kg gave an inhibition in vivo of 100%. Besides, the inhibition in vivo at 3 mg/kg in experiment [4] is 35%.

As to `COc1cc(C(=O)Nc2nn[nH]n2)nc(-c2ccc(C(C)(C)C)cc2)c1`, the inhibition in vivo at 3 mg/kg in [5] was 68%. The compound also yielded an inhibition in vivo at 1 mg/kg in experiment [6] of 29%.

Consider `O=C(Nc1nn[nH]n1)c1cc(Cl)cc(-c2ccc(Cl)cc2)n1`, for which the inhibition in vivo at 3 mg/kg in [8] was 11%. This compound also showed an inhibition in vivo at 10 mg/kg in experiment [2] of 63%.
